PPC-1+TRAIL kill: kills PPC-1 cancer cells in the presence of TRAIL | AID 1443 | 220,000 compounds, 0.41% hits | PPC-1 cells + TRAIL, ATPLite viability luminescence | cell killing (% activity), % at 4 µM or 5 µM;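 active = cell killing above 50% in the first pass at 4 µM, then a duplicate retest at 5 µM averaging 50% or more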;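 note: plate controls were cells with TRAIL plus DMSO for no effect and medium-only wells lacking cells for full effect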
Lipid droplet: hepatic lipid droplet formation modulation. AML12 mouse hepatocytes, oleate lipid droplets, BODIPY imaging. inhibition, % at 6.5 µM. 240,000 compounds, 0.4% hits;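 active = lipid droplet intensity inhibited by at least 50%, with more than 500 cells counted; inconclusive = wells with under 300 cells, treated as cytotoxic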
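material = mouse AML12 hepatocyte cell line, fixed after treatment | also added = 100 µM oleic acid challenge | doses = compound at 6.5 µM only | schedule = overnight exposure | technique = Image-based BODIPY and DAPI two-channel analysis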
STAT3 inh: reduces IL-6 driven STAT3 reporter signal. U3A cells, IL-6 STAT3-luciferase reporter, luminescence; host cell line lacks STAT1. inhibition, % at 5.5 µM. 190,000 compounds, 0.89% hits. AID 862;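 active = inhibition above the mean inhibition across all screened compounds plus 3 SD, cut at about 44% in these data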;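 note: 0% = DMSO only wells and 100% = 100 µM nifuroxazide control wells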
H9c2 TAG inh: reduces triacylglycerol accumulation in H9c2 cells; Nile Red lipid (TAG) fluorescence; cells loaded with 200 µM oleic acid; inhibition, % at 12.5 µM; 230,000 compounds, 0.66% hits; AID 651582;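 active = pattern-corrected inhibition of lipid staining of at least 50% with the nuclear-stain viability signal not falling by more than 50%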;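 note: 0% = DMSO wells and 100% = triacsin C control wells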
Platelet DG rel: platelet dense granule release activity; human platelet-rich plasma, SFLLRN dense granule ATP release, luminescence; inhibition, %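 (compounds screened at 7.5 µM in platelet-rich plasma)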; 300,000 compounds, 0.22% hits;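 active = mean replicate score, as percent of positive control, at or above 50; inconclusive = mean below 50 but at least one replicate at or above 50; inactive = mean and every replicate below 50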
STAT1 inh: inhibitors of IFN-gamma induced STAT1 signaling | NIH 3T3 STAT1-luciferase reporter, luminescence | inhibition, % at 5.5 µM | 200,000 compounds, 0.35% hits;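 active = inhibition above a set limit, the mean inhibition across all tested compounds plus 3 SD, cut at about 34% in these data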;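 note: 0% = IFN-gamma with DMSO and 100% = IFN-gamma with 300 µM nifuroxazide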
H9c2 TAG conf: confirmation of triacylglycerol accumulation inhibitors | shares compounds with H9c2 TAG inh | H9c2 lipid accumulation, Nile Red fluorescence; cells loaded with 200 µM oleic acid | inhibition, % at 12.5 µM | 990 compounds, 71% hits;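 active = mean inhibition across replicates of 40% or more; inactive = mean inhibition below 40%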;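 note: plate controls were DMSO only wells for no effect and Triacsin C treated wells for full effect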
An asterisk follows results filed as active; u = inconclusive; x = no result given. In the library only some 1.5% were active in any assay of this set; here they are far more common.

SMILES	PPC-1+TRAIL kill	Lipid droplet	STAT3 inh	H9c2 TAG inh	Platelet DG rel	STAT1 inh	H9c2 TAG conf
Cc1ccc(Nc2nc(OC(C(F)(F)F)C(F)(F)F)nc(N3CCOCC3)n2)cc1	2.5	x	18.7	99.9*	-4.5	-3.4	92.6*
COc1ccc(/C=C/C(=O)c2cc(F)ccc2OC(=O)c2ccc(OC)c(OC)c2)cc1OC	20.0	35.7	1.8	17.3	-5.6	3.0	x
Nc1[nH]n(-c2ccccc2)c(=O)c1N=Nc1ccccc1	8.2	11.2	x	17.4	8.3	x	x
Cc1cc(C(=O)COC(=O)C23CC4CC(CC(O)(C4)C2)C3)c(C)n1C	x	x	x	-10.1	x	x	x
COc1cc(C2C(C#N)=C(N)Oc3cc4c(cc32)OCO4)cc(OC)c1OC (stereo unspecified)	9.1	u	-45.9	51.0*	9.9	10.7	71.0*
C[C@H](CO)N1C[C@H](C)[C@@H](CN(C)C(=O)c2ccncc2)OCc2cnnn2CCCC1=O	x	x	x	-2.4	x	x	x
CN(C)CCNC(=O)C(=O)Nc1ccc2c(c1)N(S(=O)(=O)c1cccs1)CCC2	x	x	x	53.7*	8.0	x	54.0*
Cc1ccc(CC2(OCCN(C)C)CCC(C(C)(C)C)CC2)cc1 (stereo unspecified)	x	x	x	83.8*	x	x	62.6*
Cc1ccc(Cc2nc(-c3ccccn3)no2)cc1	17.7	x	16.4	-2.0	4.0	-29.3	x
CCCCSc1nnc(-c2ccc(NC(=O)CCc3ccccc3)cc2)n1C	27.2	35.5	18.7	51.5*	-7.3	-0.1	34.2
CC(C)(C)NC(=O)C[C@H]1C[C@H](C(=O)N2CCCCC2)[C@@]2(CCc3ccccc3)c3[nH]c4ccc(Cl)cc4c3CCN2C1=O	x	x	x	61.7*	x	x	44.9*
Cc1ccc2c(=O)n3c(nc2c1)C(Cc1ccc(O)cc1)NC(=O)c1cc2ccccc2cc1-3 (stereo unspecified)	x	x	x	52.6*	x	x	67.2*
CCOC(=O)c1[nH]c2ccc(OCC)cc2c1NC(=O)CN1CCN(c2ccccc2)CC1	6.3	x	19.8	58.3*	2.5	-3.3	40.5*
O=C(C[C@H]1C[C@H](C(=O)N2CCCCC2)[C@@]2(CCc3ccccc3)c3[nH]c4ccc(Cl)cc4c3CCN2C1=O)NCc1cccc(C(F)(F)F)c1	x	x	x	102.4*	x	x	100.3*
CCN(CC)CCn1c2c(c(SCC(=O)Nc3ccc(C)c(F)c3)nc1=O)CCCC2	x	x	x	52.6*	-0.8	x	19.1
COc1ccc2nc(NC(=O)c3cccc(OCc4c(C)noc4C)c3)sc2c1	31.8	x	10.0	57.9*	-4.0	-24.7	47.6*
CNC(=O)c1cc2c(s1)CCCCCC2	17.5	4.7	5.7	x	1.4	0.1	x
NC(=O)c1csc(CCNC(=O)c2ccccc2)n1	x	x	x	11.9	x	x	x
COc1ccc(-c2cc(C(=O)Nc3c(C)n(C)n(-c4ccccc4)c3=O)c3ccccc3n2)cc1	x	7.4	x	x	6.9	x	x
Cc1cccc2c(C(=O)N3CCN(c4ccccc4)CC3)cc(-c3ccncc3)nc12	x	-176.2	x	60.2*	-16.8	x	76.6*
COc1ccc(CCNC(=O)NCCc2c[nH]c3ccccc23)cc1OC	x	6.2	x	x	0.5	x	x
COc1ccc(CNC(=O)c2ccc(N3CCC4(CC3)CC(c3ccc(Cl)cc3)=NO4)c(NC(=O)Cc3ccc(F)cc3)c2)cc1	x	x	x	60.2*	x	x	43.9*
O=C(Nc1ccc(Cl)cc1)C1CCN(C(=O)NC2CCCCC2)CC1	-10.4	x	0.1	-7.1	-6.0	9.0	x
COc1cc(NC(=O)Nc2nc(C(N)Cc3ccc(C(F)(F)F)cc3)cs2)cc(OC)c1OC (stereo unspecified)	x	x	x	87.5*	x	x	98.6*
COC(=O)c1c(NC(=S)NN2CCN(C)CC2)sc2c1CCC(C)C2 (stereo unspecified)	21.2	6.4	7.1	64.8*	6.2	4.8	84.3*
CCn1c(O)c(/C=C/C=C/C=Nc2ccccc2)sc1=S	8.5	14.7	4.6	-7.3	-1.3	-5.4	x
Clc1cccc(Cl)c1/C=C/c1nc2ccccc2[nH]1	47.4	x	-22.9	x	-4.5	-47.3	x
O=C(NCCc1ccccc1)Nc1nnc([C@@H]2C[C@H](O)[C@@H](CO)O2)s1	x	x	x	-9.7	x	x	x
CCn1c(COc2ccc(C(C)C)cc2)nnc1SCC(=O)Nc1nccs1	-10.4	4.5	1.7	57.3*	1.4	2.3	14.6

Bioassay records as filed in PubChem BioAssay.
